From article PMC8286830 (Biochemical Journal, 2021)
“And” between values parts separate entries of the source, which are not always exact repeats. Identical values can stand only once. “Also recorded” adds a separate entry of the source.

Assays:
TgCEN1 [1] = experiment: Turbidimetry at 340 nm, TgCEN1 self-assembly; format: physicochemical, Toxoplasma gondii
Method in brief: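 Full-length protein (E. coli Rosetta) at 20 µM in 20 mM Tris–HCl, 20 mM KCl pH 7.5, 37°C, A340 recorded versus time. Run with 1 mM CaCl2, with 1 mM EGTA, or with EGTA added to Ca2+-saturated protein. Ca2+ series 5–2000 µM, read at 25 min versus metal/protein ratio. Also varied: temperature 4–45°C, protein 5–50 µM, KCl 0–150 mM, and 600 µM ANS.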

TgCEN1 [2] = experiment: DLS particle size of TgCEN1; format: physicochemical, Toxoplasma gondii
TgCEN1 [3] = experiment: DLS thermal ramping of TgCEN1; format: physicochemical, Toxoplasma gondii; conditions: 5 µM protein, 1 mM CaCl2, pH 7.5
Method in brief: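 Full-length recombinant protein (E. coli Rosetta) at 5 µM with 1 mM CaCl2 in 20 mM Tris–HCl, 20 mM KCl pH 7.5, clarified by centrifugation. Temperature stepped from 15 to 45°C in 1°C increments, with DLS size measured at each step. Z-average (intensity-weighted mean hydrodynamic size) recorded; midpoint from logistic fit.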

[4] = via N-terminal EF-hands, in vitro; cited from earlier work
N-TgCEN1 [5] = experiment: Turbidimetry at 340 nm, N-TgCEN1; format: physicochemical, Toxoplasma gondii; conditions: 20 µM, 1 mM CaCl2, 20 mM KCl pH 7.5, 37°C
Method in brief: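 Recombinant N-domain (1–94) or C-domain (95–169), Ni-affinity purified. A340 followed over time in a 1 cm cuvette. Standard conditions: 20 µM protein, 20 mM Tris–HCl, 20 mM KCl pH 7.5, 1 mM CaCl2, 37°C. Conditions also varied: CaCl2 0–2 mM, temperature 4–45°C, protein 5–50 µM, KCl 0–150 mM, or 600 µM ANS added.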

N-TgCEN1 [6] = experiment: DLS particle size of N-TgCEN1; format: physicochemical, Toxoplasma gondii; conditions: 10 µM
Method in brief: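 Domains produced in E. coli Rosetta: N-domain residues 1–94 and C-domain 95–169. […] 10 µM protein in 20 mM Tris–HCl pH 7.5, 1 mM CaCl2, at selected KCl concentrations or with 600 µM ANS. Samples centrifuged at 21 000 g for ≥30 min; filtered buffers. Hydrodynamic diameter reported as number distribution (633 nm laser, 173°).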

Δ21TgCEN1 [7] = biological target: T1, Δ21TgCEN1 (Toxoplasma gondii, UniProt A0A125YHX7); experiment: DLS particle size / count rate of Δ21TgCEN1; format: physicochemical; conditions: all other conditions: temperature, protein concentration, KCl, ANS
T1 sequence (A0A125YHX7 22-169): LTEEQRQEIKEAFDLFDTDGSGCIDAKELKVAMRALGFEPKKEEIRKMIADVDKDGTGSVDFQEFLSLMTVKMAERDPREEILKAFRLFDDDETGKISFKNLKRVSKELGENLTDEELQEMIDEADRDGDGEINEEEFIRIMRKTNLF
Method in brief: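 Recombinant tag-free Δ21TgCEN1 from E. coli Rosetta (Ni affinity, TEV cleavage). For DLS, 10 µM protein in 20 mM Tris–HCl, 20 mM KCl pH 7.5 with 1 mM CaCl2 at 37°C was spun at 21 000 g for ≥30 min, then measured before and after adding 50 µM N21 peptide. Diameter was reported as number distribution. In parallel, A340 turbidity of 20 µM protein was followed over time.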

Δ21TgCEN1 [8] = biological target: T1, Δ21TgCEN1; experiment: Turbidimetry at 340 nm, Δ21TgCEN1; format: physicochemical
Method in brief: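 Construct lacking residues 1–21 (E. coli Rosetta) at 20 µM in 20 mM Tris–HCl, 20 mM KCl pH 7.5, 1 mM CaCl2, 37°C. A340 followed over time, before and after adding 50 µM synthetic N-terminal peptide (residues 1–21). Peptide alone with CaCl2 run as a control trace.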

B1: TgCEN1: centrin isoform 1 from Toxoplasma gondii, full-length, overexpressed in E. coli (protein)
chain: MHSRKGASSLPRGRGAGKKTELTEEQRQEIKEAFDLFDTDGSGCIDAKELKVAMRALGFEPKKEEIRKMIADVDKDGTGSVDFQEFLSLMTVKMAERDPREEILKAFRLFDDDETGKISFKNLKRVSKELGENLTDEELQEMIDEADRDGDGEINEEEFIRIMRKTNLF
For B1, the “self-assembly at high ionic strength (turbidity at 340 nm)” value (TgCEN1 [1]; 0–150 mM KCl, 20 mM Tris–HCl pH 7.5, 1 mM CaCl2, 37°C) was “clear inhibition of self-assembly process at high ionic strength”, the “turbidity at 340 nm” value (TgCEN1 [1]; 20 µM, 1 mM CaCl2, 20 mM Tris–HCl, 20 mM KCl pH 7.5, 37°C) was “clear increase in turbidity” and the “turbidity at 340 nm” value (TgCEN1 [1]; EGTA added to Ca^2+-saturated TgCEN1, 20 µM, pH 7.5, 37°C) was “significantly reduced”. For the same molecule, the “turbidity change on Mg^2+ addition” value (TgCEN1 [1]; Mg^2+ up to 10 mM, data not shown) was “No changes in the turbidity profiles”, the “self-assembly rate and plateau (turbidity at 340 nm)” value (TgCEN1 [1]; increasing TgCEN1 concentration (5–50 µM), 1 mM CaCl2, 37°C) was “faster self-assembly process and a higher plateau” and the “self-assembly rate and plateau (turbidity at 340 nm)” value (TgCEN1 [1]; increasing temperature (4–45°C), 1 mM CaCl2) was “increase in the slope of the growth phase at 340 nm and a higher plateau”. For the same molecule, the “light scattering below threshold concentration” value (TgCEN1 [1]; protein concentrations less than 5 µM) was “Low light scattering”, the hydrodynamic diameter (TgCEN1 [2]; 10 µM, 1 mM CaCl2, 20 mM Tris–HCl, 20 mM KCl pH 7.5, 37°C, DLS number distribution, no additive) was 570 ± 5 nm and ~570 nm and the number-averaged hydrodynamic diameter (TgCEN1 [2]; 10 µM, absence of Ca^2+ (1 mM EGTA), 20 mM Tris–HCl, 20 mM KCl pH 7.5, 37°C, DLS number distribution) was 7.54 ± 0.01 nm. The association state (TgCEN1 [2]; 150 mM KCl, 1 mM CaCl2, 37°C) was “monomeric in solution”, the hydrodynamic diameter (TgCEN1 [2]; high ionic strength (KCl), 20 mM Tris–HCl pH 7.5, 1 mM CaCl2, 37°C) was ~7 nm and the hydrodynamic diameter (TgCEN1 [2]; low salt concentrations, 20 mM Tris–HCl pH 7.5, 1 mM CaCl2, 37°C) was 600–800 nm. For the same molecule, the z-average hydrodynamic diameter (TgCEN1 [3]; 15°C) was ~230 nm, the z-average hydrodynamic diameter (TgCEN1 [3]; 45°C) was ~470 nm and the “Ca^2+ ions bound” value [4] was “two Ca^2+ ions; also recorded: two high affinity Ca^2+-binding sites in the N-lobe”.

B2: N-TgCEN1: N-terminal domain of TgCEN1, 1–94 aa (protein)
chain: MHSRKGASSLPRGRGAGKKTELTEEQRQEIKEAFDLFDTDGSGCIDAKELKVAMRALGFEPKKEEIRKMIADVDKDGTGSVDFQEFLSLMTVKM
modifications: left off: His tag (from the Nickel affinity chromatography), end not stated, cleaved
In the case of B2, the “turbidity at 340 nm” value (N-TgCEN1 [5]) is reported as “no turbidity changes at 340 nm”, the particle diameter (N-TgCEN1 [6]; 1 mM CaCl2, 20 mM Tris–HCl, 20 mM KCl pH 7.5) is reported as 250 ± 1 nm and the “association at high ionic strength” value (N-TgCEN1 [6]; selected KCl concentrations, 1 mM CaCl2, DLS) is reported as “inhibition of association process”.

B3: Δ21TgCEN1: truncated variant of TgCEN1 lacking the first 21 residues (22–169) (protein)
chain: LTEEQRQEIKEAFDLFDTDGSGCIDAKELKVAMRALGFEPKKEEIRKMIADVDKDGTGSVDFQEFLSLMTVKMAERDPREEILKAFRLFDDDETGKISFKNLKRVSKELGENLTDEELQEMIDEADRDGDGEINEEEFIRIMRKTNLF
With B3 the “turbidity or size distribution changes” value (Δ21TgCEN1 [7]) was “No changes in turbidity or size distribution”, the “turbidity at 340 nm” value (Δ21TgCEN1 [8]; 1 mM CaCl2, same conditions as full-length (20 µM, 37°C, pH 7.5)) was “no changes in turbidity at 340 nm” and the self-assembly process (Δ21TgCEN1 [8]; removal of the first 21 residues, Ca^2+) was “completely abolished”.
